In ChEMBL document CHEMBL4808210, “Mapping Chromone-3-Phenylcarboxamide Pharmacophore: Quid Est Veritas?” (J Med Chem, 2021):

Columns and labels:
MCF7 [1] = experiment: Cytotoxicity against human MCF7 cells at 10 uM incubated for 24 to 48 hrs by Celltiter-Glo assay relative to control; assay type: cell-based; conditions: mcf7, 10 µM, time 24-48 hrs
In short: (§1)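 Cells (HEK-293, HUVEC, MCF-7) exposed to test compounds at 10 μM for 24 h; cytotoxicity read in triplicate with a luminescence kit measuring intracellular ATP levels.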

MCF7 [2] = experiment: Cytotoxicity against human MCF7 cells incubated for 24 to 48 hrs by Celltiter-Glo assay; assay type: cell-based
HUVEC [3] = experiment: Cytotoxicity against HUVEC cells at 10 uM incubated for 24 to 48 hrs by Celltiter-Glo assay relative to control; assay type: cell-based; conditions: human, time 24-48 hrs; in short: as §1
[4] = molecular target: T1, Amine oxidase [flavin-containing] B (Homo sapiens, UniProt P27338); experiment: (§2) Inhibition of recombinant human MAO-B expressed in baculovirus infected BTI-TN- 5B1-4 insect cells using kynuramine as substrate preincubated for 10 mins in presence of substrate followed by enzyme addition and measured every minute for 30 mins by spectrophotometry analysis; assay type: cell-based
T1 sequence (P27338 whole entry): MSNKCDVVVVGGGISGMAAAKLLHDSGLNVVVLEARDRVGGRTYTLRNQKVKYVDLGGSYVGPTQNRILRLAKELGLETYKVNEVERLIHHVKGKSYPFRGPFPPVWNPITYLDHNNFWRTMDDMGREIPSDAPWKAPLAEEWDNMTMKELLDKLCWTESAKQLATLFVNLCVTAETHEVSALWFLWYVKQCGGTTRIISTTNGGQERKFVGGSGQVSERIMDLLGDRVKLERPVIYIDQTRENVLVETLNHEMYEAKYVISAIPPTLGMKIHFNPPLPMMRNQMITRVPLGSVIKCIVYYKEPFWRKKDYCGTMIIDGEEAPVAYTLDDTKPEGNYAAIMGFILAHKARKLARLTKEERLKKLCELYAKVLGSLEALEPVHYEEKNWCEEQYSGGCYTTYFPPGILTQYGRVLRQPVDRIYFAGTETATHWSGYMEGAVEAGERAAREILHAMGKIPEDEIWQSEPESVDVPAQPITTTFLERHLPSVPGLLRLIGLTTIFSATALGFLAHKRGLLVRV

HUVEC [5] = experiment: Cytotoxicity against HUVEC cells incubated for 24 to 48 hrs by Celltiter-Glo assay; assay type: cell-based, Homo sapiens; conditions: huvec
HEK293 [6] = experiment: Cytotoxicity against HEK293 cells incubated for 24 to 48 hrs by Celltiter-Glo assay; assay type: cell-based, Homo sapiens
Caco-2 = experiment: Cytotoxicity against human Caco-2 cells assessed as effect on cell viability at 1 to 10 uM measured after 24 hrs by MTT assay; assay type: cell-based; conditions: caco-2, 24 h, dose 1-10 µM
In short: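 Caco-2 cells, and SH-SY5Y cells first differentiated toward a dopaminergic-like phenotype, were treated for 24 h with compounds at 1 and 10 μM. Metabolic activity was read as MTT reduction to formazan, relative to untreated cells. Mean ± SEM of at least three independent experiments, each in triplicate.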

[7] = molecular target: T1, Amine oxidase [flavin-containing] B; experiment: Time dependent inhibition of recombinant human MAO-B expressed in baculovirus infected BTI-TN- 5B1-4 insect cells assessed as increase in enzyme activity at IC80 measured after 120 mins; conditions: bti-tn-5b1-4, 2 h
[8] = molecular target: ATP-dependent translocase ABCB1 (Homo sapiens, UniProt P08183); experiment: Modulation of P-gp-mediated Rhodamine-123 efflux in human Caco-2 cells assessed as Rhodamine-123 accumulation at 10 uM pretreated for 30 mins in presence or absence of Zos followed by Rho-123 addition and measured after 90 mins by fluorescence spectroscopy; assay type: cell-based; conditions: caco-2, 2 h, time 120 min
In short: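 Caco-2 cells were exposed to compounds at 10 μM during incubation with the P-gp substrate rhodamine 123 (5 μM). Zosuquidar served as the specific P-gp inhibitor. Cellular rhodamine 123 was read by fluorescence spectroscopy. Mean ± SEM of at least three independent experiments in triplicate.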

[9] = molecular target: T1, Amine oxidase [flavin-containing] B; experiment: Mixed-type inhibition of recombinant human MAO-B expressed in baculovirus infected BTI-TN- 5B1-4 insect cells at 1 to 5 nM using varying levels of kynuramine as substrate by Lineweaver-Burk plot analysis; conditions: dose 1-5 nM
In short: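 Initial rates of hMAO-B activity were measured at six kynuramine concentrations (10−100 μM), without inhibitor and at three inhibitor concentrations. Kinetic parameters were read from a double-reciprocal Lineweaver−Burk plot. An Ackermann−Potter plot of total enzyme concentration was also constructed.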

hERG = hERG (Homo sapiens, UniProt Q12809); experiment: Inhibition of human ERG at 10 uM incubated for 2 hrs by fluorescence polarization assay relative to control
In short: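 hERG binding was measured by fluorescence polarization, using a homogenized membrane preparation containing hERG plus a fluorescent tracer. A drop in FP signal from tracer displacement was read as inhibition. Compounds were tested at 10 μM.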

MAO-A = molecular target: T2, MAO-A (Homo sapiens, UniProt P21397); experiment: as §2, with “MAO-A” for “MAO-B”, “cells at 10 uM” for “cells”, “analysis relative to control” for “analysis”; conditions: probe kynuramine, time 40 min
T2 sequence (P21397 whole entry): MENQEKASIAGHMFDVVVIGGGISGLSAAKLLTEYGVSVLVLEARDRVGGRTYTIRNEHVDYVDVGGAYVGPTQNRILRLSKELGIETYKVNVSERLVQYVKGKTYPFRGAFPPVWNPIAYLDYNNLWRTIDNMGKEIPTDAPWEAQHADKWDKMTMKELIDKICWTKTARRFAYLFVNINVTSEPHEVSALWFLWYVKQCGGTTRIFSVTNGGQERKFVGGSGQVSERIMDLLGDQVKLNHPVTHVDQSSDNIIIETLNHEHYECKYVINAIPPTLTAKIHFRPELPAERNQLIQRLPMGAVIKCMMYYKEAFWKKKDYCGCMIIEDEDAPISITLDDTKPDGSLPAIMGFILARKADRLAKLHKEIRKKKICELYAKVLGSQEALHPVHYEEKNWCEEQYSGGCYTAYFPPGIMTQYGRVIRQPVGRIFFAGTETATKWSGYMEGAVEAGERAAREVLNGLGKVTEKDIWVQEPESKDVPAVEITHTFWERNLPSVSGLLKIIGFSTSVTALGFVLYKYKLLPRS
In short: (§3)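 Recombinant hMAO-A and hMAO-B were assayed with kynuramine as substrate. Percent inhibition was taken at 10 μM, the highest concentration tested. Where the hMAO-A IC₅₀ was not reached, it was taken as 10 μM.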

SH-SY5Y [10] = experiment: Protection against iron(III)-induced damage in human SH-SY5Y cells assessed as increase in lysosomal activity at 10 uM pretreated for 30 mins followed by iron(III) treatment after 24 hrs by NR uptake assay relative to control; assay type: functional; conditions: time 24.5 hrs
In short: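 Differentiated SH-SY5Y cells were pretreated with compounds at 1 or 10 μM for 30 min, then exposed to iron(III) at 1000 or 1500 μM for 24 h. Viability was read by neutral red uptake. Mean ± SD of three independent experiments, two-way ANOVA.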

HEK293 [11] = experiment: Cytotoxicity against HEK293 cells at 10 uM incubated for 24 to 48 hrs by Celltiter-Glo assay relative to control; assay type: cell-based; conditions: human, hek293, 10 µM, time 24-48 hrs; in short: as §1
SH-SY5Y [12] = experiment: Cytotoxicity against human SH-SY5Y cells assessed as effect on NR uptake at 1 to 10 uM measured after 24 hrs by neutral red uptake assay; assay type: cell-based; conditions: dose 1-10 µM
In short: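 Differentiated SH-SY5Y cells were exposed to compounds at 1 and 10 μM for 24 h. Lysosomal activity was read as neutral red dye uptake and compared with untreated cells. Mean ± SEM of at least three independent experiments run in triplicate.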

Homo sapiens = species on record: Homo sapiens; experiment: Selectivity index, ratio of IC50 for recombinant human MAO-A expressed in baculovirus infected BTI-TN- 5B1-4 insect cells to IC50 for recombinant human MAO-B expressed in baculovirus infected BTI-TN- 5B1-4 insect cells using kynuramine as substrate preincubated for 10 mins in presence of substrate followed by enzyme addition and measured every minute for 30 mins by spectrophotometry analysis; in short: as §3

Chain of ATP-dependent translocase ABCB1 (P08183 whole entry): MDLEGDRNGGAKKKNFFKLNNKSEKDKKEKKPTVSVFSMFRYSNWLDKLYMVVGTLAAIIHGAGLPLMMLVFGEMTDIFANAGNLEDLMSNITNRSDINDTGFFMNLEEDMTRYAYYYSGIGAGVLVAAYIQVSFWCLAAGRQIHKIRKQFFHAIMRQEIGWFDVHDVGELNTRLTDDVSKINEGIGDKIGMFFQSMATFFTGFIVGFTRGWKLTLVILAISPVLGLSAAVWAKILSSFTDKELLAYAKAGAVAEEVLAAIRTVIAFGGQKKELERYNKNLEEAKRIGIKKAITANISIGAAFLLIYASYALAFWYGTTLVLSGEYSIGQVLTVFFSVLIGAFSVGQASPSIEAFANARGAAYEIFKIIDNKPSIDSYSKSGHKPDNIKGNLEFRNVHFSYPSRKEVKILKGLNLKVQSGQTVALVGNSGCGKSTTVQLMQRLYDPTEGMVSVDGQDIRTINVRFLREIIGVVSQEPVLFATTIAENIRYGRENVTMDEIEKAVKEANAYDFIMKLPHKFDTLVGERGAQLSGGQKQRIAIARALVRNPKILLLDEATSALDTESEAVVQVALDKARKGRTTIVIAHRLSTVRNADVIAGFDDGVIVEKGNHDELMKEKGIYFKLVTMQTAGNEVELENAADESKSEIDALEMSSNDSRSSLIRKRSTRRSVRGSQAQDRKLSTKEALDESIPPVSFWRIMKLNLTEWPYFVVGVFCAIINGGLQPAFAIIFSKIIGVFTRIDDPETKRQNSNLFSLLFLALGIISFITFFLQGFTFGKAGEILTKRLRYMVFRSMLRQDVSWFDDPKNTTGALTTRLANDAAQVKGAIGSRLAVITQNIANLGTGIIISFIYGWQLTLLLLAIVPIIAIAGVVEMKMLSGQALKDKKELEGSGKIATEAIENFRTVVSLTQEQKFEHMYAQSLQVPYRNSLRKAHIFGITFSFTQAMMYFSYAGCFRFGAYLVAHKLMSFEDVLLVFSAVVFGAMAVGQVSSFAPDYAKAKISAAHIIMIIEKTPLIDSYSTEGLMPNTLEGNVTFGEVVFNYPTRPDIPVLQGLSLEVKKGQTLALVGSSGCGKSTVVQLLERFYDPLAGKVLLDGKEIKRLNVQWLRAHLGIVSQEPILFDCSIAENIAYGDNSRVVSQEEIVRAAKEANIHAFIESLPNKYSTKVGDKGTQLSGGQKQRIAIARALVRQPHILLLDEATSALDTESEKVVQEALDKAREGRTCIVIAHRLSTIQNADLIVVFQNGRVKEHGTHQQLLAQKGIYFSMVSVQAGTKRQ
Chain of hERG (Q12809 whole entry): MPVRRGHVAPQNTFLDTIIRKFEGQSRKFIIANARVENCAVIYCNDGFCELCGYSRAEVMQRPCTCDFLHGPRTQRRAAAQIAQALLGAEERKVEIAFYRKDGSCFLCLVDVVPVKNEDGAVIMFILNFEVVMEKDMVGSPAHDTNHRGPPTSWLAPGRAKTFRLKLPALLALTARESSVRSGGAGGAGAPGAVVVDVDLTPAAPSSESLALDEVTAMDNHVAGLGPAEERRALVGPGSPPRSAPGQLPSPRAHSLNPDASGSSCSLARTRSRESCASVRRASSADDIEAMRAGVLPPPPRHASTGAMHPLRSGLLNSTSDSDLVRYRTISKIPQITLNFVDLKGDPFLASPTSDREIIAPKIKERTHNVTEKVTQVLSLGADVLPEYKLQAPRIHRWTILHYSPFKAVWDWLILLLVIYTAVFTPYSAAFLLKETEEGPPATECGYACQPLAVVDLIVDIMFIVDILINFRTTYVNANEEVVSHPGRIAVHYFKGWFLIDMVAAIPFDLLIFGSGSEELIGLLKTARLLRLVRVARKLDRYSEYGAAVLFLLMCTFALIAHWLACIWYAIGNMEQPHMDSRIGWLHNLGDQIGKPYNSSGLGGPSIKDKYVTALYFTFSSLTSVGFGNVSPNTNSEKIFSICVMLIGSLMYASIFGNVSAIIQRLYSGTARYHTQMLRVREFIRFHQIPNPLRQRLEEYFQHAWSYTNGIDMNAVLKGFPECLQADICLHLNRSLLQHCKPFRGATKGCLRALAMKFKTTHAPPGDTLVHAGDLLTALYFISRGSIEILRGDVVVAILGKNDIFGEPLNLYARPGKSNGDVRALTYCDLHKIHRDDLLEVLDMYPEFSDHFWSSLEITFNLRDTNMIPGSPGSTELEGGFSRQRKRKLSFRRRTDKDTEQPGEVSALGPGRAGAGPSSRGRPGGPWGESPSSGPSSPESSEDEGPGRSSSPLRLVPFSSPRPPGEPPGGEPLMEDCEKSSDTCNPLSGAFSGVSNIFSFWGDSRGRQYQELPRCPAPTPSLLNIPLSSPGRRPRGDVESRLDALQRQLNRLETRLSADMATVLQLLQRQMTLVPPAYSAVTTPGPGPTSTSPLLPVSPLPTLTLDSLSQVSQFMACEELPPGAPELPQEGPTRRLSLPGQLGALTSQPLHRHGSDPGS

IC50 [4]: 1.52 nM
TDI [7]: Active
Activity [8]: Not Active
inhibition (INH) [9]: Active
inhibition at 0.5 h, 10 µM (MAO-A): 0.7%
SMILES: O=C(Nc1cccc(Cl)c1)c1csc2ccccc2c1=O
Activity (MCF7 [1]): < 10%
IC50 (MCF7 [2]): Not Active
Activity (HUVEC [3]): < 10%
IC50 (HUVEC [5]): Not Active
IC50 (HEK293 [6]): Not Active
Activity (Caco-2): Non-Toxic
inhibition at 2 h, 10 µM (hERG): < 10%
Activity (SH-SY5Y [10]): 63%
Activity (HEK293 [11]): < 10%
Activity (SH-SY5Y [12]): Non-Toxic
Ratio IC50 (Homo sapiens): > 6570
